These results are taken from ChEMBL document CHEMBL1134669, “N-Succinyl-(beta-alanyl-L-leucyl-L-alanyl-L-leucyl)doxorubicin: an extracellularly tumor-activated prodrug devoid of intravenous acute toxicity” (2001).

The subject of assay [1] is Mus musculus. The assay is described as follows: Effect of heparin pretreatment on the acute toxicity when 0 IU of heparin administered; Activity as % of animals. The format is functional. The method in brief: (§1)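 Male OF-1 mice; heparin (low molecular weight, 0, 4000 or 8000 IU in 0.9% NaCl, filter-sterilized) given ip or iv 1 h before iv bolus of prodrug in 0.9% NaCl (10 µL/g body weight) at 172.4 µmol/kg. Acute toxicity scored as % of animals; survival time recorded in days. At least 3 animals per experiment.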

Assay [2] relates to Mus musculus. Put plainly: Minimum survival time after heparin pretreatment to mice at 0 IU of heparin administered.
The subject of assay [3] is Mus musculus. Put plainly: Effect of heparin pretreatment on the acute toxicity when 4000 IU of heparin administered ip; Activity as % of animals. The format is functional. In short, it runs like this:
as §1

The subject of assay [4] is Mus musculus. Put plainly: Effect of heparin pretreatment on the acute toxicity when 4000 IU of heparin administered iv; Activity as % of animals. The format is functional. The method in brief: as §1
For assay [5], the system named is Mus musculus. The assay is described as follows: Effect of heparin pretreatment on the acute toxicity when 8000 IU of heparin administered ip. The format is functional. In short, it runs like this: as §1
The subject of assay [6] is Mus musculus. The assay is described as follows: Maximum survival time after heparin pretreatment to mice at 4000 IU of heparin administered intraperitoneally. The assay is classed as functional. The method in brief: as §1
The test system of assay [7] is Mus musculus. The assay is described as follows: Maximum survival time after heparin pretreatment to mice at 4000 IU of heparin administered intravenously. The format is functional. In short, it runs like this: as §1
Assay [8] has as its system Mus musculus. Put plainly: Maximum survival time after heparin pretreatment to mice at 8000 IU of heparin administered intraperitoneally. The assay is classed as functional. In short, it runs like this: as §1

Regarding `COc1cccc2c1C(=O)c1c(O)c3c(c(O)c1C2=O)C[C@@](O)(C(=O)CO)C[C@@H]3O[C@H]1C[C@H](NC(=O)[C@H](CC(C)C)NC(=O)[C@H](C)NC(=O)[C@H](CC(C)C)NC(=O)CCNC(=O)CCC(=O)[O-])[C@H](O)[C@H](C)O1.[Na+]`, the Acute toxicity in the assay on Mus musculus [1] is listed as 0%. Besides, the min survival time in the assay on Mus musculus [2] is 9 days.

As to `CC(O)C(=O)O.COc1cccc2c1C(=O)c1c(O)c3c(c(O)c1C2=O)C[C@@](O)(C(=O)CO)C[C@@H]3O[C@H]1C[C@H](NC(=O)[C@H](CC(C)C)NC(=O)[C@H](C)NC(=O)[C@H](CC(C)C)NC(=O)CCN)[C@H](O)[C@H](C)O1`, the Acute toxicity with Mus musculus [1] is recorded as 100%; in the assay with Mus musculus [3], 37%; with Mus musculus [4] it was 33%; in the assay on Mus musculus [5] it was 0%. The MST with Mus musculus [6] came to 9 days; in the assay on Mus musculus [7] it was 11 days; in the assay with Mus musculus [8], 11 days. For the same compound, the min survival time in the assay on Mus musculus [2] amounted to 0 days.
